In publication PMC5167571 (Molecular pharmaceutics, 2015):
Starred links: 1 amine or outer side, 2 acyl side, 3 side chain; linkers in the order of their positions; H or OH if unused. Non-standard residues stand in square brackets, D forms with d. Residues, ends and D or L forms follow the SMILES beside them. *: point of attachment. DOTA = O=C(O)CN1CCN(CC(=O)O)CCN(CC(=O)*)CCN(CC(=O)O)CC1; Acryloyl(3-(3-pyridyl),E) = O=C(/C=C/c1cccnc1)*; X1 = O=C(Cc1ccc(N[*:1])cc1)[*:2]; Aad = N[C@@H](CCCC(=O)O)C(=O)O; NH(2-Me-phenyl) = Cc1ccccc1N*; PEG4 = NCCOCCOCCOCCOCCC(=O)O; Ac6c = NC1(C(=O)O)CCCCC1; CO = O=C([*:1])[*:2]

Assays:
VLA-4 (integrin α4β1) = VLA-4 (integrin α4β1) (Mus musculus, UniProt P09055+Q00651); test: Competitive binding assay with ^64Cu-NODAGA-PEG4-LLP2A in B16F10 melanoma cells; conditions: VLA-4, B16F10 cells; Ki of Ga conjugate vs Kd of Lu conjugate
Chain of VLA-4 (integrin α4β1) (Q00651 41-1039): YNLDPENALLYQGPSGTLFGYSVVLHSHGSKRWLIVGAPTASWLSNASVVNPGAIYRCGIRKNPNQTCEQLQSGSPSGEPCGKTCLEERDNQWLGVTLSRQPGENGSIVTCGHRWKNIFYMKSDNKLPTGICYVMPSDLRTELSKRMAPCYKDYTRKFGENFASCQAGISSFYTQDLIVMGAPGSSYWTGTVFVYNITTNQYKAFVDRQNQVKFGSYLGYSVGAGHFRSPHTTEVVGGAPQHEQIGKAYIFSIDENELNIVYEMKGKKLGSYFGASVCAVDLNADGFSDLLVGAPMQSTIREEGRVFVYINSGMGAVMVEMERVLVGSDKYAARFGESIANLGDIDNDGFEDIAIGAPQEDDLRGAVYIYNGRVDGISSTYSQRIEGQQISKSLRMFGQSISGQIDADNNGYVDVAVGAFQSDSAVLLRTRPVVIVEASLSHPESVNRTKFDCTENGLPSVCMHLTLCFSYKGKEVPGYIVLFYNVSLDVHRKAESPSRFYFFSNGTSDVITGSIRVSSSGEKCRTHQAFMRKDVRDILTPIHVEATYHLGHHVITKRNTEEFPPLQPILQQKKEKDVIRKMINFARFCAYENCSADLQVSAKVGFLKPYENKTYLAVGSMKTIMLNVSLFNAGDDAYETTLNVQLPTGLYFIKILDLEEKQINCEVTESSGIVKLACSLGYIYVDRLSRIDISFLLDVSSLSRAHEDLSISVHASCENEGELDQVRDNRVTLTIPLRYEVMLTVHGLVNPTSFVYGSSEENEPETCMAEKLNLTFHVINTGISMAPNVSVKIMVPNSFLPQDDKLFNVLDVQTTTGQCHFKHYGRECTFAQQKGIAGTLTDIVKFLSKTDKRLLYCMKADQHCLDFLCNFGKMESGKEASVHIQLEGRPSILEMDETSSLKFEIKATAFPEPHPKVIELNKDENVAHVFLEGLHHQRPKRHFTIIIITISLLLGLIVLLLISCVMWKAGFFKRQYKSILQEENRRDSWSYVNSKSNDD
Chain of VLA-4 (integrin α4β1) (P09055 21-798): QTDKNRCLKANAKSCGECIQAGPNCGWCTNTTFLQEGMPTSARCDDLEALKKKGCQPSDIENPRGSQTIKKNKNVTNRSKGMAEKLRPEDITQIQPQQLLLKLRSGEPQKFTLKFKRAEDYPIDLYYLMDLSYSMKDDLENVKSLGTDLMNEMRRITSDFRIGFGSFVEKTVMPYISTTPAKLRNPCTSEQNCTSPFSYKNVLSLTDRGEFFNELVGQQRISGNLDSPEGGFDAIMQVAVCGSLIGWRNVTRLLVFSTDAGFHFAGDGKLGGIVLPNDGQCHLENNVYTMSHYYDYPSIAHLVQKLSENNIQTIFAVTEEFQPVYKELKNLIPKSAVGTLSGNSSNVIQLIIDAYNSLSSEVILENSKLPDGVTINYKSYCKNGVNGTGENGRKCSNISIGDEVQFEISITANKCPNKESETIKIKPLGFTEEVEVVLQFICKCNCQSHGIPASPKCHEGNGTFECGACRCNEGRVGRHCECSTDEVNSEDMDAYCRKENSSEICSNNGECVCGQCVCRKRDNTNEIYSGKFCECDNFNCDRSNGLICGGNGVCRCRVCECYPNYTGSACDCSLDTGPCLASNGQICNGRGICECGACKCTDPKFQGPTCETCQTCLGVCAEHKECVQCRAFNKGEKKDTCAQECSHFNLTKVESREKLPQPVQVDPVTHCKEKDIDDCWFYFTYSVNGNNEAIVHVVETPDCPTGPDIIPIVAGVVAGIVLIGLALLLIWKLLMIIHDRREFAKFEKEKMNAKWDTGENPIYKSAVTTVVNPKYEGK
How it was run: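 Both assays used B16F10 cells (10⁵/well, seeded 24 h earlier) in HBSS/0.1% BSA/1 mM Mn²⁺ on ice. […] Kd: ¹⁷⁷Lu conjugate (0.2–40 nM), 2 h, n = 3, with nonspecific binding from a 15 μg LLP2A-PEG₄ block. Cell-bound counts were normalized to BCA protein and fitted for Kd and Ki.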

[1] = Biodistribution of ^68Ga-DOTA-PEG4-LLP2A; format: in vivo, mouse; conditions: C57BL/6, mouse, iv, 5.55 MBq, total radioactivity
How it was run: (§1)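 Mice bearing s.c. right-shoulder B16F10 tumors (10⁶ cells in PBS) received the ⁶⁸Ga tracer i.v. (5.55 MBq, 277 ng), n = 4 per group. They were sacrificed at 1 h. A blocking group received tracer premixed with 100 μg LLP2A-PEG₄. Tissues and tumor were weighed and γ-counted, and decay-corrected %ID/g was calculated against a standard. Data are mean ± SD.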

[2] = test system: B16F10 tumor-bearing C57BL/6 mice; test: Biodistribution of ^68Ga-DOTA-PEG4-LLP2A; format: in vivo, mouse; conditions: 360-fold excess of LLP2A-PEG4 (100 μg), 1 h
How it was run: as §1

B16F10 cells = test: Internalization assay; format: cell-based, mouse; conditions: 37 °C; for Internalized agent: 12 ng/well, n = 3
[3] = Biodistribution of ^177Lu-DOTA-PEG4-LLP2A; format: in vivo, mouse; conditions: C57BL/6, mouse, iv, 3.6 MBq, total radioactivity
How it was run: (§2)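 B16F10 cells (10⁶ in PBS) were implanted s.c. in the right shoulder of 6–8-week-old C57BL/6 mice. ¹⁷⁷Lu conjugate (3.6 MBq, 90 ng) was given i.v., n = 5 per group. Animals were killed at 4, 24, 48, 72 and 96 h. Blood, organs, muscle, bone and tumor were weighed and γ-counted. Values are decay-corrected %ID/g against an injected-dose standard, shown as tumor/blood and tumor/muscle ratios, mean ± SD.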

[4] = test system: B16F10 tumor-bearing C57BL/6 mice; test: Biodistribution of ^177Lu-DOTA-PEG4-LLP2A; format: in vivo, mouse; conditions: 4 h postinjection, i.v.
How it was run: as §2

Q: Which results are given for Cc1ccccc1NC(=O)Nc1ccc(CC(=O)N[C@@H](CCCCNC(=O)/C=C/c2cccnc2)C(=O)N[C@@H](CCCC(=O)O)C(=O)NC2(C(=O)NCCOCCOCCOCCOCCC(=O)N[C@@H](CCCCNC(=O)CN3CCN(CC(=O)O)CCN(CC(=O)O)CCN(CC(=O)O)CC3)C(N)=O)CCCCC2)cc1 [^68Ga-DOTA-PEG4-LLP2A, metal not drawn] ({NH(2-Me-phenyl)-CO}-[X1]K(Acryloyl(3-(3-pyridyl),E))[Aad][Ac6c][PEG4]K(DOTA)-NH2; N-terminus and C-terminus assumed)?
A: fold higher affinity than the ^177Lu-labeled conjugate (VLA-4 (integrin α4β1)): 3 fold; tissue uptake at 1 h ([1]; bone marrow): 3.2 ± 0.7 %ID/g; tissue uptake at 1 h ([1]; kidneys): 3.7 ± 0.9 %ID/g; tissue uptake at 1 h ([1]; liver): 1.9 ± 0.4 %ID/g; tissue uptake at 1 h ([1]; spleen): 5.4 ± 1.7 %ID/g; tissue uptake at 1 h ([1]; thymus): 4.6 ± 0.5 %ID/g; tissue uptake at 1 h ([1]; tumor): 9.1 ± 0.9 %ID/g; tissue to tissue ratio at 1 h ([1]; tumor/blood): 5.8 ± 1.5; tissue to tissue ratio at 1 h ([1]; tumor/muscle): 9.7 ± 1.5; uptake in blocking study [2]: reduction of uptake

Q: Which Internalized agent (B16F10 cells; 30 min (maximum uptake)) does the source give for Cc1ccccc1NC(=O)Nc1ccc(CC(=O)N[C@@H](CCCCNC(=O)/C=C/c2cccnc2)C(=O)N[C@@H](CCCC(=O)O)C(=O)NC2(C(=O)NCCOCCOCCOCCOCCC(=O)N[C@@H](CCCCNC(=O)CN3CCN(CC(=O)O)CCN(CC(=O)O)CCN(CC(=O)O)CC3)C(N)=O)CCCCC2)cc1 [^177Lu-DOTA-PEG4-LLP2A, metal not drawn] ({NH(2-Me-phenyl)-CO}-[X1]K(Acryloyl(3-(3-pyridyl),E))[Aad][Ac6c][PEG4]K(DOTA)-NH2; N-terminus and C-terminus assumed) here?
A: 341 ± 110 fmol/mg

Q: And the Internalized agent (B16F10 cells; 2 h)?
A: 343 ± 53 fmol/mg

Q: And the Internalized agent (B16F10 cells; 4 h)?
A: 303 ± 41 fmol/mg

Q: And the “time to internalization post addition” value (B16F10 cells; internalized rapidly)?
A: < 15 min

Q: What about the tissue uptake at 4 h ([3]; bone (likely bone marrow)) of the same molecule?
A: 10.1 ± 3.5 %ID/g

Q: What about the tissue uptake at 24 h ([3]; bone) of the same molecule?
A: 4.1 ± 0.4 %ID/g

Q: And the tissue uptake at 48 h ([3]; bone)?
A: 2.7 ± 0.6 %ID/g

Q: And the tissue uptake at 72 h ([3]; bone)?
A: 2.2 ± 0.5 %ID/g

Q: And the tissue uptake at 96 h ([3]; bone)?
A: 1.6 ± 0.6 %ID/g

Q: And the tissue uptake at 24 h ([3]; kidney)?
A: 2.4 ± 0.3 %ID/g

Q: And the tissue uptake at 4 h ([3]; kidneys)?
A: 6.5 ± 1.5 %ID/g

Q: What about the tissue uptake at 4 h ([3]; liver) of the same molecule?
A: 2.8 ± 0.4 %ID/g

Q: What about the tissue uptake at 24 h ([3]; liver) of the same molecule?
A: 1 ± 0.1 %ID/g

Q: What about the tissue uptake at 4 h ([3]; lungs) of the same molecule?
A: 5.9 ± 0.8 %ID/g

Q: What about the tissue uptake at 4 h ([3]; spleen) of the same molecule?
A: 27.1 ± 3.1 %ID/g

Q: And the tissue uptake at 24 h ([3]; spleen)?
A: 10.1 ± 4.1 %ID/g

Q: And the tissue uptake at 48 h ([3]; spleen)?
A: 7.4 ± 1.4 %ID/g

Q: And the tissue uptake at 72 h ([3]; spleen)?
A: 4.7 ± 1.5 %ID/g

Q: What about the tissue uptake at 96 h ([3]; spleen) of the same molecule?
A: 3.7 ± 1.1 %ID/g

Q: And the tissue uptake at 4 h ([3]; thymus)?
A: 9.7 ± 1.7 %ID/g

Q: And the tissue uptake at 24 h ([3]; thymus)?
A: 5.6 ± 0.9 %ID/g

Q: And the tissue uptake at 48 h ([3]; thymus)?
A: 4.1 ± 0.2 %ID/g

Q: What about the tissue uptake at 72 h ([3]; thymus) of the same molecule?
A: 2.7 ± 0.5 %ID/g

Q: What about the tissue uptake at 96 h ([3]; thymus) of the same molecule?
A: 1.7 ± 0.2 %ID/g

Q: And the tissue uptake at 4 h ([3]; tumor)?
A: 31.5 ± 7.8 %ID/g

Q: What about the tissue uptake at 24 h ([3]; tumor) of the same molecule?
A: 5.4 ± 1.5 %ID/g

Q: And the tissue uptake at 48 h ([3]; tumor)?
A: 1.7 ± 0.4 %ID/g

Q: And the tissue uptake at 72 h ([3]; tumor)?
A: 0.9 ± 0.4 %ID/g

Q: And the tissue uptake at 96 h ([3]; tumor)?
A: 0.4 ± 0.07 %ID/g

Q: And the tissue to tissue ratio at 4 h ([3]; tumor/blood)?
A: 36 ± 10

Q: And the tissue to tissue ratio at 24 h ([3]; tumor/blood)?
A: 186 ± 26

Q: And the tissue to tissue ratio at 48 h ([3]; tumor/blood)?
A: 61 ± 13

Q: What about the tissue to tissue ratio at 72 h ([3]; tumor/blood) of the same molecule?
A: 35 ± 37

Q: What about the tissue to tissue ratio at 96 h ([3]; tumor/blood) of the same molecule?
A: 25 ± 16

Q: And the tissue to tissue ratio at 4 h ([3]; tumor/muscle)?
A: 21 ± 7

Q: What about the tissue to tissue ratio at 24 h ([3]; tumor/muscle) of the same molecule?
A: 18 ± 3

Q: And the tissue to tissue ratio at 48 h ([3]; tumor/muscle)?
A: 9 ± 1

Q: And the tissue to tissue ratio at 72 h ([3]; tumor/muscle)?
A: 6 ± 3

Q: What about the tissue to tissue ratio at 96 h ([3]; tumor/muscle) of the same molecule?
A: 3 ± 0.4

Q: And the tumor uptake ([4]; 3.6 MBq, 90 ng, n = 5, mean ± SD)?
A: 31.3 ± 7.8 % ID/g

Q: What about the “uptake in the muscle, heart, and blood” value ([4]; n = 5) of the same molecule?
A: minimal uptake
